Several values for one entry are separate records, joined by “and”; a condition that tells them apart may be missing. Equal values may be shown once.
Tested on: Fibroblast
Test: Multiplex assay against human fibroblast
Format: toxicity, cell-based
Procedure, shortened: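 Live cells were stained at seeding with Hoechst33342, BioTracker Green Microtubule Cytoskeleton Dye, MitoTracker Red and Annexin V Alexa Fluor 680. Following compound addition, they were imaged on a CQ1 microscope at 37°C and 5% CO2 and gated by CellPathfinder machine learning into Hoechst high-intensity objects or normal cells, with normal cells split into healthy, pyknosed or fragmented nuclei and pyknosed cells into mitotic or apoptotic. Tubulin, mitochondrial-mass and membrane-permeability phenotypes are per cents of healthy-nucleus cells.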

[1] = 12 h, 1 µM, compound concentration 1 uM
[2] = 12 h, 10 µM, compound concentration 10 uM
[3] = 24 h, 1 µM, compound concentration 1 uM
[4] = 24 h, 10 µM, compound concentration 10 uM
[5] = 48 h, 1 µM, compound concentration 1 uM
[6] = 48 h, 10 µM, compound concentration 10 uM

CN1[C@@H](CC(=O)c2ccccc2)CCC[C@H]1C[C@H](O)c1ccccc1.Cl [LOBELINE HYDROCHLORIDE]
Population Apoptotic (%) [1]: 11.11% and 18.52% | Population Fragmented Nuclei (%) [1]: 12.29% and 4.19% | Population Healthy Nuclei (%) [1]: 57.54% and 81.68% | Population Hoechst High Intensity Objects (%) [1]: 0% | Population Membrane Permeable-Phenotype (%) [1]: 3.88% and 3.21% | Population Mitochondria Different-Phenotype (%) [1]: 13.59% and 7.05% | Population Mitotic Cells (%) [1]: 88.89% and 81.48% | Population Normal (%) [1]: 100% | Population Pyknosed Nuclei (%) [1]: 30.17% and 14.14% | Population Tubulin-Different-Phenotype (%) [1]: 15.53% and 14.1% | Total Cell Count [1]: 179 and 191 | Population Apoptotic (%) [2]: 16.36% and 11.43% | Population Fragmented Nuclei (%) [2]: 9.48% and 12.07% | Population Healthy Nuclei (%) [2]: 64.45% and 72.84% | Population Hoechst High Intensity Objects (%) [2]: 0% | Population Membrane Permeable-Phenotype (%) [2]: 8.09% and 4.73% | Population Mitochondria Different-Phenotype (%) [2]: 25% and 14.79% | Population Mitotic Cells (%) [2]: 83.64% and 88.57% | Population Normal (%) [2]: 100% | Population Pyknosed Nuclei (%) [2]: 26.07% and 15.09% | Population Tubulin-Different-Phenotype (%) [2]: 35.29% and 43.2% | Total Cell Count [2]: 211 and 232 | Population Fragmented Nuclei (%) [3]: 8.95% and 0.5% | Population Healthy Nuclei (%) [3]: 64.21% and 85.07% | Population Hoechst High Intensity Objects (%) [3]: 0% | Population Membrane Permeable-Phenotype (%) [3]: 3.28% and 3.51% | Population Mitochondria Different-Phenotype (%) [3]: 11.48% and 7.02% | Population Mitotic Cells (%) [3]: 96.08% and 82.76% | Population Normal (%) [3]: 100% | Population Pyknosed Nuclei (%) [3]: 26.84% and 14.43% | Population Tubulin-Different-Phenotype (%) [3]: 28.69% and 18.13% | Total Cell Count [3]: 190 and 201 | Population Fragmented Nuclei (%) [4]: 9.69% and 11.42% | Population Healthy Nuclei (%) [4]: 75.77% and 77.95% | Population Hoechst High Intensity Objects (%) [4]: 0% | Population Membrane Permeable-Phenotype (%) [4]: 2.33% and 2.02% | Population Mitochondria Different-Phenotype (%) [4]: 22.09% and 12.12% | Population Mitotic Cells (%) [4]: 93.94% and 66.67% | Population Normal (%) [4]: 100% | Population Pyknosed Nuclei (%) [4]: 14.54% and 10.63% | Population Tubulin-Different-Phenotype (%) [4]: 43.02% and 41.41% | Total Cell Count [4]: 227 and 254 | Population Apoptotic (%) [5]: 23.08% and 23.53% | Population Fragmented Nuclei (%) [5]: 9.22% and 3.83% | Population Healthy Nuclei (%) [5]: 84.47% and 88.04% | Population Hoechst High Intensity Objects (%) [5]: 0% | Population Membrane Permeable-Phenotype (%) [5]: 1.15% and 1.63% | Population Mitochondria Different-Phenotype (%) [5]: 8.62% and 3.26% | Population Mitotic Cells (%) [5]: 76.92% and 76.47% | Population Normal (%) [5]: 100% | Population Pyknosed Nuclei (%) [5]: 6.31% and 8.13% | Population Tubulin-Different-Phenotype (%) [5]: 9.2% and 7.07% | Total Cell Count [5]: 206 and 209 | Population Apoptotic (%) [6]: 30.77% and 35.71% | Population Fragmented Nuclei (%) [6]: 10.79% and 10.97% | Population Healthy Nuclei (%) [6]: 83.82% and 83.12% | Population Hoechst High Intensity Objects (%) [6]: 0% | Population Membrane Permeable-Phenotype (%) [6]: 1.98% and 6.09% | Population Mitochondria Different-Phenotype (%) [6]: 11.39% and 5.58% | Population Mitotic Cells (%) [6]: 69.23% and 64.29% | Population Normal (%) [6]: 100% | Population Pyknosed Nuclei (%) [6]: 5.39% and 5.91% | Population Tubulin-Different-Phenotype (%) [6]: 12.38% and 25.89% | Total Cell Count [6]: 241 and 237

CC(C)(C)c1cc(C(C)(C)C)c(NC(=O)c2c[nH]c3ccccc3c2=O)cc1O [IVACAFTOR]
Population Apoptotic (%) [1]: 10.53% and 22.22% | Population Healthy Nuclei (%) [1]: 60.13% and 75% | Population Hoechst High Intensity Objects (%) [1]: 0% | Population Membrane Permeable-Phenotype (%) [1]: 1.09% and 0.74% | Population Mitotic Cells (%) [1]: 89.47% and 77.78% | Population Normal (%) [1]: 100% | Population Pyknosed Nuclei (%) [1]: 24.84% and 20% | Population Tubulin-Different-Phenotype (%) [1]: 15.22% and 9.63% | Total Cell Count [1]: 153 and 180 | Population Apoptotic (%) [2]: 15.07% and 33.33% | Population Fragmented Nuclei (%) [2]: 15.18% and 7.21% | Population Healthy Nuclei (%) [2]: 46.6% and 73.87% | Population Hoechst High Intensity Objects (%) [2]: 0% | Population Membrane Permeable-Phenotype (%) [2]: 0% and 3.05% | Population Mitochondria Different-Phenotype (%) [2]: 21.35% and 13.41% | Population Mitotic Cells (%) [2]: 84.93% and 66.67% | Population Normal (%) [2]: 100% | Population Pyknosed Nuclei (%) [2]: 38.22% and 18.92% | Population Tubulin-Different-Phenotype (%) [2]: 24.72% and 29.27% | Total Cell Count [2]: 191 and 222 | Population Apoptotic (%) [3]: 2.7% and 8% | Population Fragmented Nuclei (%) [3]: 9.82% and 4.92% | Population Healthy Nuclei (%) [3]: 67.48% and 81.42% | Population Hoechst High Intensity Objects (%) [3]: 0% | Population Membrane Permeable-Phenotype (%) [3]: 3.64% and 2.01% | Population Mitochondria Different-Phenotype (%) [3]: 10.91% and 10.07% | Population Mitotic Cells (%) [3]: 97.3% and 92% | Population Normal (%) [3]: 100% | Population Pyknosed Nuclei (%) [3]: 22.7% and 13.66% | Population Tubulin-Different-Phenotype (%) [3]: 11.82% and 11.41% | Total Cell Count [3]: 163 and 183 | Population Apoptotic (%) [4]: 13.85% and 28.57% | Population Fragmented Nuclei (%) [4]: 9.6% and 8.97% | Population Healthy Nuclei (%) [4]: 53.67% and 78.48% | Population Hoechst High Intensity Objects (%) [4]: 0% | Population Membrane Permeable-Phenotype (%) [4]: 2.11% and 0.57% | Population Mitochondria Different-Phenotype (%) [4]: 21.05% and 24.57% | Population Mitotic Cells (%) [4]: 86.15% and 71.43% | Population Normal (%) [4]: 100% | Population Pyknosed Nuclei (%) [4]: 36.72% and 12.56% | Population Tubulin-Different-Phenotype (%) [4]: 45.26% and 44% | Total Cell Count [4]: 177 and 223 | Population Fragmented Nuclei (%) [5]: 10.22% and 4.66% | Population Healthy Nuclei (%) [5]: 83.33% and 86.53% | Population Hoechst High Intensity Objects (%) [5]: 0% | Population Membrane Permeable-Phenotype (%) [5]: 1.94% and 0% | Population Mitotic Cells (%) [5]: 75% and 94.12% | Population Normal (%) [5]: 100% | Population Pyknosed Nuclei (%) [5]: 6.45% and 8.81% | Population Tubulin-Different-Phenotype (%) [5]: 7.74% and 11.98% | Total Cell Count [5]: 186 and 193 | Population Apoptotic (%) [6]: 21.88% and 28.57% | Population Fragmented Nuclei (%) [6]: 11.48% and 7.92% | Population Healthy Nuclei (%) [6]: 73.21% and 86.25% | Population Hoechst High Intensity Objects (%) [6]: 0% | Population Membrane Permeable-Phenotype (%) [6]: 0.65% and 0.97% | Population Mitochondria Different-Phenotype (%) [6]: 25.49% and 13.53% | Population Mitotic Cells (%) [6]: 78.12% and 71.43% | Population Normal (%) [6]: 100% | Population Pyknosed Nuclei (%) [6]: 15.31% and 5.83% | Population Tubulin-Different-Phenotype (%) [6]: 24.18% and 39.61% | Total Cell Count [6]: 209 and 240

— ChEMBL document CHEMBL5724801, “EUbOPEN Chemogenomics Library - Multiplex” (2024)
